Most compounds without a hit are left out; they make up all but 3.8% or so of the library.
KCNK9 block: human KCNK9 channel inhibition | Q9NPC2 | HEK293 KCNK9, FluxOR thallium flux fluorescence; hits give low values | B-score at 10 µM | actives 1.2% (n = 310,000) | AID 488922;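 active = ratio B-score over 3 SD below the library mean, with starting fluorescence within 5 SD of its mean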;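 note: negative B-score means less thallium flux so channel inhibition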
KCNQ1 block: blocks the human KCNQ1 potassium channel | actives 1.3% (n = 310,000) | CHO-K1 KCNQ1, FluxOR thallium flux fluorescence; hits give high values | P51787 | B-score at 10 µM;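 active = compounds whose thallium flux B-score, printed positive for inhibition, exceeds three library SD while starting fluorescence stays within three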;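 note: channel opened by potassium depolarization with thallium stimulus after 20 min compound exposure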
hERG protect: compounds protecting human hERG from proarrhythmic drug block; Q12809; activation (rescue from dofetilide block), less the hit threshold, % at 10 µM; CHO-hERG, FluxOR thallium flux, dofetilide IC70 present; actives 0.51% (n = 310,000);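 active = activation above the mean of controls blocked by dofetilide plus 5 SD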;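 note: thallium influx through hERG after potassium depolarization seen as dye fluorescence rise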
Kir21 inh: inhibitors of mouse Kir2.1 inward-rectifier potassium channel. actives 0.85% (n = 310,000). B-score at 10 µM. HEK293-Kir2.1, FluxOR thallium flux fluorescence; hits give low values;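 active = fluorescence ratio B-score at or below minus 3 SD of library scores, with starting-brightness B-score within 2 SD, cut at about -4.2 in these data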;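 note: channel flux triggered by added potassium and thallium sulfate stimulus; B-score of peak minus minimum fluorescence over baseline after thallium stimulus; more negative B-score means stronger Kir2.1 block with less thallium influx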
KCNK3 block: human KCNK3 channel inhibition, primary screen; CHO-KCNK3 thallium flux, FluxOR fluorescence; hits give low values; O14649; actives 0.84% (n = 340,000); B-score at 10 µM; AID 602410;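 active = B-score under library mean minus 4 SD, starting fluorescence ratio at most library mean plus 5 SD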;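 note: more negative B-score means stronger inhibition of thallium flux through KCNK3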
KCNQ1 pot: potentiates or activates the human KCNQ1 potassium channel | actives 0.35% (n = 310,000) | AID 2648 | CHO-K1 KCNQ1, thallium flux FluxOR fluorescence; hits give high values | P51787 | B-score at 10 µM;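 active = fluorescence ratio B-score, a plate-corrected score, at least three library SD, with initial intensity B-score within 5 SD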
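Doses: Single concentration per compound, DMSO matched to controls | Test system: KCNQ1-transfected CHO-K1 cells | Timing: 90 min dye loading and 20 min compound exposure, both at room temperature | Measured by: Kinetic FluxOR thallium fluorescence, 10-s 1-Hz baseline, 110-s post-stimulus read | Medium: Assay buffer with matched DMSO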
KCNQ1 block val: confirmation of human KCNQ1 potassium channel inhibitors | actives 93% (n = 1,600) | shares compounds with KCNQ1 block | KCNQ1 cell line, FluxOR thallium flux fluorescence | AID 588353 | inhibition, % at 10 µM;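 active = primary screen active, with duplicate mean exceeding buffer control mean plus 3 SD of buffer wells, cut at about 28% in these data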;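 note: 0% = buffer control ratio and 100% = XE991 inhibitor control ratio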
CHO Tl flux: counter-screen for KCNQ1 inhibitors: effect in parental CHO cells; shares compounds with KCNQ1 block; AID 588366; parental CHO-K1, FluxOR thallium flux fluorescence ratio; hits give low values; zero means no signal rise above baseline; fluorescence ratio (Tl flux) at 10 µM; actives 21% (n = 1,600);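 active = mean of duplicate thallium-flux fluorescence ratios in parental host cells more than 5 SD below the buffer control mean, cut at about 0.38 in these data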;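 note: ratio is peak minus minimum fluorescence divided by baseline fluorescence; actives read low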
KCNQ1 APC inh: confirmation of human KCNQ1 potassium channel inhibitors by electrophysiology. shares compounds with KCNQ1 block. KCNQ1-CHO cells, automated patch clamp current. calls only at 10 µM. actives 20% (n = 490). AID 624120;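 active = KCNQ1 current drop exceeding 3 SD of negative control wells, seen in both duplicate runs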;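 note: steady state current during a 2 s step from -80 to +40 mV; negative values mean current inhibition and positive values mean potentiation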
KCNQ2 inh: rat KCNQ2 inhibition in KCNQ1 inhibitor specificity screen; shares compounds with KCNQ1 block; KCNQ2 cells, FluxOR thallium flux fluorescence; inhibition, % at 10 µM; actives 71% (n = 1,600); AID 651746;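 active = mean percent inhibition of the KCNQ2 thallium signal more than 5 SD above the buffer-only control wells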;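 note: KCNQ2 expressed in CHO cells; 0% = buffer control wells and 100% = XE-991 inhibitor control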
KCNQ1 KCNE1 spec: human KCNQ1/KCNE1 inhibition in KCNQ1 specificity screen | shares compounds with KCNQ1 block | KCNQ1/KCNE1 cells, FluxOR thallium flux fluorescence | inhibition, % at 10 µM | actives 77% (n = 1,600) | AID 652147;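 active = mean percent inhibition of duplicate wells above the buffer-only control mean plus 3 SD of those controls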;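 note: 0% = buffer only wells and 100% = XE-991 inhibitor control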
Target sequence (P51787 whole entry, looked up): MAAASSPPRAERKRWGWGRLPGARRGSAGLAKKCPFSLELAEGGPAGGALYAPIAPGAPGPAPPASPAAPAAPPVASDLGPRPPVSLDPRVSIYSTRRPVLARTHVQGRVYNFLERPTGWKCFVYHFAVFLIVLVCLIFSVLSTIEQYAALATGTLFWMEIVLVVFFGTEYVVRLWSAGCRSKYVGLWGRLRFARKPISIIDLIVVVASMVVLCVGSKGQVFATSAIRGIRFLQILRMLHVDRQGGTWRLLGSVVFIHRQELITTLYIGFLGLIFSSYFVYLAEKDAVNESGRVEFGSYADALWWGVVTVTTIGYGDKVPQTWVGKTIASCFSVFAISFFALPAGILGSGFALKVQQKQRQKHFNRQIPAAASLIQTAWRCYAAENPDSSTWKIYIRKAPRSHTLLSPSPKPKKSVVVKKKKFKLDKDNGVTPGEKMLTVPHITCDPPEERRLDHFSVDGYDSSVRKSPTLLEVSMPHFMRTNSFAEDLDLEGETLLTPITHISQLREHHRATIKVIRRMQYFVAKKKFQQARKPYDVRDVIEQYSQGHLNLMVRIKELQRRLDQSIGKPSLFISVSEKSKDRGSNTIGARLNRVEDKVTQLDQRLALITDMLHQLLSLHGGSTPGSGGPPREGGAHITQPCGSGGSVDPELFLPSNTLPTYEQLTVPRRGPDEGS
An asterisk follows results filed as active; i = inactive; . = not tested or not shown; + = active, no number.

SMILES	KCNK9 block	KCNQ1 block	hERG protect	Kir21 inh	KCNK3 block	KCNQ1 pot	KCNQ1 block val	CHO Tl flux	KCNQ2 inh	KCNQ1 KCNE1 spec	others
CCCSc1nnc(NC(=O)Nc2ccc(F)cc2)s1	i	8*	-7	-1.4	i	i	50*	0.5	60%*	37%*
Cc1ccccc1CSc1ccc(-c2ccc3c(c2)OCO3)nn1	i	7*	-8	-0.46	i	i	132*	0.36*	106%*	156%*
Oc1c(Cl)cc(Cl)cc1/C=N/Nc1ncc(Br)cn1	i	i	-11	0.42	i	i	.	.	.	.
O=C(Nc1ccc(Cl)cc1)Nc1ccc2c(c1)N1CCN=C1S2	i	12*	-26	-1.8	i	i	106*	0.45	65%*	110%*	KCNQ1 APC inh=i
Cc1cc(/C=N/Nc2ccc([N+](=O)[O-])cn2)c(C)n1-c1ccccc1	i	i	-3	0.06	i	i	.	.	.	.
CC(C)(C)C1CCC2(CC1)C(C#N)=C(SCC(=O)NC1CCCCC1)NC(=O)C2C#N (stereo not given)	i	9*	-7	-1.9	i	i	72*	0.42	72%*	i
COCCCNC(=O)/C(C#N)=c1\s/c(=C\c2ccccc2OC(F)F)c(=O)n1CCCOC	i	i	-6	-1.1	i	i	.	.	.	.
COc1cc(OC)cc(C(=O)N2CCCC(Nc3ccc(F)cc3)C2)c1 (stereo not given)	i	i	-6	0.42	i	i	.	.	.	.
C=CCN(CC=C)C(=S)NC(=O)/C=C/c1ccc(C)cc1	i	i	-4	-0.58	i	i	.	.	.	.
OC1(c2cccc(C(F)(F)F)c2)CCN(c2ncnc3c2[nH]c2ccccc23)CC1	i	7*	-25	-0.05	i	i	134*	0.37*	119%*	146%*
CN(C)c1ccc(CNC(=O)C2CCC(CNc3c(N4CCCCC4)c(=O)c3=O)CC2)cc1 (stereo not given)	i	i	-5	-1.2	i	i	.	.	.	.
CC(=O)NC12CC3CC(C1)CC(C(=O)Nc1nc4ccc(F)cc4s1)(C3)C2	i	7*	-20	1.3	i	i	92*	0.49	65%*	85%*	KCNQ1 APC inh=+
C=CCn1c(SCc2c(C)noc2C)nc2sc3c(c2c1=O)CCCC3	i	7*	-10	0.44	i	i	80*	0.39	90%*	146%*
O=C(CCC1CCCCC1)NCc1ccc(F)cc1	i	i	-5	-2	i	i	.	.	.	.
CCCCCCCCOC(=O)c1nc(Cl)c(Cl)c(N)c1Cl	i	7*	-9	-2.4	i	i	101*	0.46	65%*	126%*	KCNQ1 APC inh=i
Cc1ccc(NC(=S)Nc2ccc(Br)cc2)cc1	i	7*	-4	-0.39	i	i	48*	0.5	i	i
COc1cc(/C=C(\C#N)C(=O)c2c(C)[nH]c3ccccc23)cc(OC)c1OC	i	i	-16	0.88	i	i	.	.	.	.
COc1cc(C(=O)NCC(=O)N/N=C/c2ccc(OC(=O)c3ccco3)cc2)cc(OC)c1OC	i	i	-20	-0.23	i	i	.	.	.	.
O=C(Nc1ccc(Cl)cc1)NC1CCCCC1Cc1ccco1 (stereo not given)	i	8*	-9	-0.74	i	i	126*	0.44	77%*	102%*	KCNQ1 APC inh=+
CC(=O)Oc1ccccc1C(=O)N1CCN(S(=O)(=O)c2ccc3ccccc3c2)CC1	i	i	-11	-0.19	i	i	.	.	.	.
Cc1ccccc1OCC(O)CN(Cc1ccccc1O)C1CCCCC1 (stereo not given)	i	12*	-15	-0.09	i	i	90*	0.41	120%*	140%*	KCNQ1 APC inh=+
COCCN(CC1CCCN(C2Cc3ccccc3C2)C1)C(=O)CSC (stereo not given)	i	i	-9	2.2	i	i	.	.	.	.
CCn1nccc1C(=O)Nc1cc(Cl)cc(Cl)c1	-6.7*	6*	-10	0.51	i	i	31*	0.55	i	i
O=C(Cn1cnc2ccccc2c1=O)N1CCN(c2ccccc2)CC1	i	7*	-10	0.31	i	i	0	0.46	i	i
O=C(Nc1ccncc1)C1(c2ccccc2)CCCC1	i	i	1	-0.02	i	i	.	.	.	.
SMILES	KCNK9 block	KCNQ1 block	hERG protect	Kir21 inh	KCNK3 block	KCNQ1 pot	KCNQ1 block val	CHO Tl flux	KCNQ2 inh	KCNQ1 KCNE1 spec	others
CC(=O)N(C)c1ccc(OCC(O)COc2ccc(N(C)C(C)=O)cc2)cc1	i	i	-6	-0.03	i	i	.	.	.	.
CCOC(=O)N1CCN(C(=O)c2cc3c(s2)-c2c(C)cccc2OC3)CC1	i	i	-4	-0.01	i	i	.	.	.	.
COc1cccc(NC(=O)CCCn2nc(C)c3c(C)n(-c4ccccc4)nc3c2=O)c1	i	i	-12	-1.2	i	i	.	.	.	.
COc1ccc(C(=O)C2CCCN(Cc3cccn3-c3ccc(Cl)cn3)C2)c(OC)c1 (stereo not given)	i	11*	-22	-2.3	i	i	82*	0.49	85%*	i
CC(=O)Nc1sc2c(c1C#N)CCC(C)C2 (stereo not given)	i	i	-6	2	i	i	.	.	.	.
N#Cc1ccc(NC(=O)Nc2ccc(Cl)cc2)cc1	i	6*	-22	0.08	i	i	0	0.65	i	i
CC(=O)Nc1sc(/C(C#N)=C/c2ccc(Cl)c(Cl)c2)nc1-c1ccc(C)cc1	i	16*	-19	-0.62	i	i	+	0.23*	i	i
Cc1cc(-c2ccc(S(=O)(=O)N(C)c3ccc(C)c(C)c3)s2)on1	i	9*	-6	0.7	i	i	128*	0.34*	143%*	150%*
Nc1ncc(Br)cc1S(=O)(=O)Nc1cc(C(F)(F)F)cc(C(F)(F)F)c1	i	10*	-11	-2.9	i	i	108*	0.45	i	i
